≈ marks a conversion by molar mass, not a printed value.

What all share (format): functional
One assay concerns Proteus vulgaris. Nature of the assay: Minimum inhibitory concentration required for antibacterial activity against Proteus vulgaris. The method in brief:
(§1)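 Broth tube dilution in nutrient broth (5 mL final volume). The compound was diluted in phosphate buffer pH 7.4 and culture broth to final concentrations of 1–600 µg/mL. Inoculum was adjusted to 3×10^5 CFU/mL in Ringer's solution, then incubated at 35 °C for 24 h. Tubes without visible growth were subcultured (10 µL) onto agar plates at 35 °C and checked microscopically for growth.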

The subject of the next assay is Escherichia coli. Nature of the assay: Minimum inhibitory concentration required for antibacterial activity against Escherichia coli. The method in brief: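 Broth tube dilution in nutrient broth; stock in sulfoxide solvent, diluted in phosphate buffer pH 7.4 and culture broth to final 1–600 µg/mL. Inoculum in Ringer's solution, 3×10^5 CFU/mL; 35 °C for 24 h. Tubes without visible growth subcultured (10 µL) onto agar plates at 35 °C, growth checked by microscope.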

Assay [1] has as its system Mycobacterium tuberculosis. Nature of the assay: Minimum inhibitory concentration required for antibacterial activity against Mycobacterium tuberculosis. The method in brief:
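Tube dilution in M-33 broth (yeast extract, tryptone, glucose, pH 7.0; 5 mL final volume). Test agent was diluted in phosphate buffer pH 7.4 and broth to a final 1–600 µg/mL. Inoculum was 3×10^5 CFU/mL prepared in Ringer's solution, incubated at 35 °C for 120 h. Clear tubes were subcultured (10 µL) on agar at 35 °C and examined under a microscope for growth.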

The subject of the next assay is Thanatephorus cucumeris. Description: Minimum fungicidal concentration required against Rhizoctonia solani. The essentials: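 Tube assay in molten M2 agar (g/L: yeast extract 5.00, NaCl 10.00, KH2PO4 0.10, MgSO4·7H2O 0.05, dextrose 10.00, agar 15.0, pH 7.1). Stock in sulfoxide solvent, diluted in phosphate buffer pH 7.4 and culture broth; final 1–600 µg/mL. Spore suspension in Ringer's solution, 3×10^5 CFU/mL; 35 °C, 48 h. MFC = lowest concentration killing 95% of inoculum.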

For another assay, the system named is Bacillus subtilis. Nature of the assay: Minimum inhibitory concentration required for antibacterial activity against Bacillus subtilis. The essentials: as §1

As for `CCCCCOC(=O)c1ccncc1` [ISONICOTINIC ACID PENTYL ESTER], the MIC (usually the lowest concentration found to suppress growth) in the assay with Proteus vulgaris turned out to be 14 µg/mL (≈ 72.4 µM); in the assay with Escherichia coli, 20 µg/mL (≈ 103 µM); in assay [1], 10 µg/mL (≈ 51.7 µM); in the assay on Bacillus subtilis, 20 µg/mL (≈ 103 µM). The MFC (as a rule, the lowest tested concentration that kills the fungus rather than only halting it) against Thanatephorus cucumeris was 14 µg/mL (≈ 72.4 µM).
Consider `CCCCC[C@@H](C)COC(=O)c1ccncc1` [ISONICOTINIC ACID 2-METHYL-HEPTYL ESTER], for which the MIC against Proteus vulgaris was 6 µg/mL (≈ 25.5 µM); against Escherichia coli, 30 µg/mL (≈ 127 µM); in assay [1] it was 10 µg/mL (≈ 42.5 µM); in the assay on Bacillus subtilis, 16 µg/mL (≈ 68 µM). For the same compound, the MFC against Thanatephorus cucumeris turned out to be 24 µg/mL (≈ 102 µM).
The corresponding values for `CCCCCCCCCCCCCCCCCCOC(=O)c1ccncc1` [ISONICOTINIC ACID OCTADECYL ESTER] are 500 µg/mL (≈ 1330 µM), 56 µg/mL (≈ 149 µM), 320 µg/mL (≈ 852 µM), 600 µg/mL (≈ 1600 µM) and 600 µg/mL (≈ 1600 µM).
With `CCCCOC(=O)c1ccncc1` [ISONICOTINIC ACID BUTYL ESTER], the MIC with Proteus vulgaris was found to be 500 µg/mL (≈ 2790 µM); with Escherichia coli it was 500 µg/mL (≈ 2790 µM); in assay [1] it was 280 µg/mL (≈ 1560 µM); against Bacillus subtilis, 600 µg/mL (≈ 3350 µM). In the assay on Thanatephorus cucumeris, the MFC stood at 600 µg/mL (≈ 3350 µM).
Consider `CCCCCCOC(=O)c1ccncc1` [ISONICOTINIC ACID HEXYL ESTER], for which the MIC was determined as 36 µg/mL (≈ 174 µM) in the assay on Proteus vulgaris, 35 µg/mL (≈ 169 µM) in the assay on Escherichia coli, 24 µg/mL (≈ 116 µM) in assay [1] and 50 µg/mL (≈ 241 µM) against Bacillus subtilis. Further, in the assay with Thanatephorus cucumeris, the MFC amounted to 44 µg/mL (≈ 212 µM).
The corresponding values for `CCCCCCCCOC(=O)c1ccncc1` [ISONICOTINIC ACID OCTYL ESTER] are 6 µg/mL (≈ 25.5 µM), 12 µg/mL (≈ 51 µM), 8 µg/mL (≈ 34 µM), 16 µg/mL (≈ 68 µM) and 18 µg/mL (≈ 76.5 µM).
Take `CCCCC[C@H](C)COC(=O)c1ccncc1` [(S)-2-METHYLHEPTYL ISONICOTINATE]: the MIC with Proteus vulgaris was 14 µg/mL (≈ 59.5 µM); against Escherichia coli, 40 µg/mL (≈ 170 µM); in assay [1], 14 µg/mL (≈ 59.5 µM); in the assay on Bacillus subtilis, 20 µg/mL (≈ 85 µM). This compound also registered a minimum fungicidal concentration (MFC) with Thanatephorus cucumeris of 32 µg/mL (≈ 136 µM).
`CCCCCCCOC(=O)c1ccncc1` [ISONICOTINIC ACID HEPTYL ESTER]: the MIC in the assay with Proteus vulgaris came to 16 µg/mL (≈ 72.3 µM); in the assay with Escherichia coli, 16 µg/mL (≈ 72.3 µM); in assay [1], 16 µg/mL (≈ 72.3 µM); against Bacillus subtilis, 24 µg/mL (≈ 108 µM). Besides, in the assay with Thanatephorus cucumeris, the MFC was found to be 15 µg/mL (≈ 67.8 µM).

These data come from ChEMBL document CHEMBL1147480, “Synthesis, absolute stereochemistry and molecular design of the new antifungal and antibacterial antibiotic produced by Streptomyces sp.201” (2004).
